In ChEMBL document CHEMBL2046374, “Synthesis and biological evaluation of vinyl ether-containing azole derivatives as inhibitors of Trichophyton rubrum” (2012) one finds MIC80 data, which are given here for 20 compounds.

Values after ≈ are worked out from the molar mass of the structure shown.

This assay has as its system Trichophyton rubrum. Kind of assay: Antifungal activity against Trichophyton rubrum incubated at 35 degC for 72 hrs by NCCLS based microbroth dilution method. The assay is classed as functional. Summed up:
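Broth microdilution in 96-well plates per NCCLS; compounds dissolved in DMSO, serially diluted in growth medium, inoculated, incubated at 35 °C, read at 72 h for T. rubrum. MIC80 taken as first well with ~80% growth reduction versus drug-free well. Fluconazole, itraconazole, voriconazole, omoconazole and amphotericin B as positive controls. Tests run three times; mean of replicates reported.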
For orientation: In broth dilution the organism is exposed to a series of concentrations in liquid medium.

Consider `C/C(=C(/OCCOc1ccc(Cl)cc1)c1ccc(F)cc1F)n1cncn1.O=[N+]([O-])O`, for which the MIC80 came to 0.2 µg/mL.

In the case of `C/C(=C(/OCCCOc1ccc(Cl)cc1)c1ccc(F)cc1F)n1cncn1.O=[N+]([O-])O`, the MIC80 was found to be 0.125 µg/mL. Compared with the last compound, the MIC80 is about 1.6-fold lower.

With `C/C(=C(/OCCCCOc1ccc(Cl)cc1)c1ccc(F)cc1F)n1cncn1.O=[N+]([O-])O`, the MIC80 was determined as 0.0625 µg/mL.

Consider `C/C(=C(/OCCCCCOc1ccc(Cl)cc1)c1ccc(F)cc1F)n1cncn1.O=[N+]([O-])O`, for which the MIC80 worked out at 0.25 µg/mL.

For `C/C(=C(/OCCCCCCOc1ccc(Cl)cc1)c1ccc(F)cc1F)n1cncn1.O=[N+]([O-])O`, the MIC80 amounted to 2.5 µg/mL.

In turn, `C/C(=C(/OCCCOc1ccc(Br)cc1)c1ccc(F)cc1F)n1cncn1.O=[N+]([O-])O` yielded an MIC80 of 0.25 µg/mL.

Consider `C/C(=C(/OCCCOc1ccc(F)cc1)c1ccc(F)cc1F)n1cncn1.O=[N+]([O-])O`, for which the MIC80 was 0.1 µg/mL.

Compound `C/C(=C(/OCCCCOc1ccccc1Cl)c1ccc(F)cc1F)n1cncn1.O=[N+]([O-])O` came in with an MIC80 of 0.1 µg/mL.

For the compound `C/C(=C(/OCCCCOc1cccc(Cl)c1)c1ccc(F)cc1F)n1cncn1.O=[N+]([O-])O`, the MIC80 turned out to be 0.025 µg/mL.

In the case of `C/C(=C(/OCCCCOc1ccc(Cl)cc1Cl)c1ccc(F)cc1F)n1cncn1.O=[N+]([O-])O`, the MIC80 was determined as 2 µg/mL.

For `C/C(=C(/OCCCCOc1c(Cl)cc(Cl)cc1Cl)c1ccc(F)cc1F)n1cncn1.O=[N+]([O-])O`, the MIC80 was > 20 µg/mL.

Compound `C/C(=C(/OCCCCOc1ccc(Br)cc1)c1ccc(F)cc1F)n1cncn1.O=[N+]([O-])O` returned an MIC80 of 0.05 µg/mL.

`C/C(=C(/OCCCCOc1ccc(F)cc1)c1ccc(F)cc1F)n1cncn1.O=[N+]([O-])O`: the MIC80 worked out at 0.025 µg/mL.

The compound `C/C(=C(/OCCCOc1ccc(C)cc1)c1ccc(F)cc1F)n1cncn1.O=[N+]([O-])O` had an MIC80 of 2.5 µg/mL.

Compound `C/C(=C(/OCCCCOc1ccc(C)cc1)c1ccc(F)cc1F)n1cncn1.O=[N+]([O-])O` showed an MIC80 of 0.2 µg/mL.

Consider `C[C@@H]1[C@H](O)[C@@H](C)/C=C/C=C/C=C/C=C/C=C/C=C/C=C/[C@H](O[C@@H]2O[C@H](C)[C@@H](O)[C@H](N)[C@@H]2O)C[C@@H]2O[C@](O)(C[C@@H](O)C[C@@H](O)[C@H](O)CC[C@@H](O)C[C@@H](O)CC(=O)O[C@H]1C)C[C@H](O)[C@H]2C(=O)O` [AMPHOTERICIN B], for which the MIC80 was 2 µg/mL (≈ 2.16 µM).

With `OC(Cn1cncn1)(Cn1cncn1)c1ccc(F)cc1F` [FLUCONAZOLE], the MIC80 was determined as 4 µg/mL (≈ 13.1 µM).

The compound `CCC(C)n1ncn(-c2ccc(N3CCN(c4ccc(OCC5COC(Cn6cncn6)(c6ccc(Cl)cc6Cl)O5)cc4)CC3)cc2)c1=O` (stereo not given) [ITRACONAZOLE] came in with an MIC80 of 0.125 µg/mL (≈ 0.177 µM).

Turning to `C/C(=C(/OCCOc1ccc(Cl)cc1)c1ccc(Cl)cc1Cl)n1ccnc1` [OMOCONAZOLE], the MIC80 was determined as 0.1 µg/mL (≈ 0.236 µM).

Compound `C[C@@H](c1ncncc1F)[C@](O)(Cn1cncn1)c1ccc(F)cc1F` [VORICONAZOLE] showed an MIC80 of 0.0625 µg/mL (≈ 0.179 µM).

What is called MIC80 is the lowest concentration that inhibits either 80% of growth or 80% of the strains tested, depending on the study.
